Measured values pooled from the literature.
Read-out: cell growth or viability

For FC(F)(F)c1cc(OCc2cc(-c3ccccc3)no2)c2ccccc2n1, the IC50 was 32.1 µM (LN-229; MTS; 72 h).
For N#CSCCCCOc1ccc2c(-c3ccccc3)cc(=O)oc2c1, the GI50 was 28 µM (MIA PaCa-2; SRB).
Cc1ccc(-c2nn(-c3ccccc3)cc2C=Nc2c(N)nc(S)nc2O)cc1 has a CC50 of 13.1 µM (Jurkat; 48 h).
For N#CSCc1cc(=O)oc2cc(O)ccc12, the GI50 was 5.9 µM (T47D; SRB).
With COc1ccc(-c2nn(-c3ccccc3)cc2C=Nc2c(N)nc(S)nc2O)cc1 the CC50 was 17.3 µM (Jurkat; 48 h).
Cc1ncsc1-c1ccc([C@@H](C)NC(=O)[C@H]2C[C@H](O)CN2C(=O)[C@H](NC(=O)CCCCNC(=O)C23CC4CC(CC(Cn5ncc(-c6ccc(N7CCc8cccc(C(=O)Nc9nc%10ccccc%10s9)c8C7)nc6C(=O)O)c5C)(C4)C2)C3)C(C)(C)C)cc1 has an IC50 of > 1 µM (MOLT-4; MTS; 48 h).
For C[C@H](Nc1ccc2c(c1)OCCn1cc(N3C(=O)OC[C@H]3C(F)F)nc1-2)C(N)=O, the EC50 was 0.0516 µM (TCC-SUP; ATP luminescence; 5 days).
The IC50 of Cc1c(-c2ccc(N3CCc4cccc(C(=O)Nc5nc6ccccc6s5)c4C3)nc2C(=O)O)cnn1CC12CC3CC(C1)CC(C(=O)NCCOCCOCCOCCNc1cccc4c1C(=O)N(C1CCC(=O)NC1=O)C4=O)(C3)C2 (stereo not shown) is reported as 0.0846 µM (MOLT-4; MTS; 48 h).
For Cc1nc(Nc2ncc(C(=O)Nc3c(C)cccc3Cl)s2)cc(N2CC[C@H](O)C2)n1, the inhibition was 47% (Jurkat; ATP luminescence; 10 µM, 72 h).
For Cc1c(-c2ccc(N3CCc4cccc(C(=O)Nc5nc6ccccc6s5)c4C3)nc2C(=O)O)cnn1CC12CC3CC(CC(C3)C1)C2, the IC50 was 0.0021 µM (MOLT-4; MTS; 48 h).
The viability of O=C(C[C@@H](C(F)F)n1ccc(F)n1)N1CCC(O)(Cn2cnc3c(cnn3-c3ccc(F)cc3)c2=O)CC1 is reported as 18.3% (LNCaP; CCK-8; 0.1235 µM).
With Nc1nc(S)nc(O)c1N=Cc1cn(-c2ccccc2)nc1-c1ccccc1 the CC50 was 17.3 µM (Jurkat; 48 h).
For Cc1ncsc1-c1ccc([C@H](C)NC(=O)[C@@H]2C[C@@H](O)CN2C(=O)[C@@H](NC(=O)CCCCS(=O)(=O)NC(=O)c2nc(N3CCc4cccc(C(=O)Nc5nc6ccccc6s5)c4C3)ccc2-c2cnn(CC34CC5CC(CC(C5)C3)C4)c2C)C(C)(C)C)cc1, the IC50 was 0.0084 µM (MOLT-4; MTS; 48 h).
